ChEMBL document CHEMBL3120154, “2-[N-Alkyl(R-phenyl)-aminomethyl]-3-phenyl-7-trifluoromethylquinoxalines as anticancer agents inhibitors of folate enzymes” (Eur J Med Chem, 2014)

Columns and labels:
Assay type in all cases: functional
MDA-MB-231 = assay: Cytotoxicity against human MDA-MB-231 cells at 10^-4 M after 48 hrs by SRB assay; conditions: MDA-MB-231, 48 h, read-out: GI
Outline: (§1)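 Run in the NCI 60-cell-line screen after a three-line prescreen. Cells got a 48 h drug exposure; viability/growth was estimated with the sulforhodamine B protein assay. Growth inhibition (I%) was recorded at 100, 10, 1, 0.1 and 0.01 micromolar. Percent growth is relative to untreated control cells, and negative values indicate cell kill.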

TK-10 = assay: Cytotoxicity against human TK10 cells at 10^-4 M after 48 hrs by SRB assay; conditions: TK-10, 48 h, read-out: GI
Outline: (§2)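 Second-stage screen in the 60-cell-line human tumor panel at NCI, over a 5-log range (100, 10, 1, 0.1, 0.01 micromolar). Cells were exposed to drug for 48 h and growth was estimated with a sulforhodamine B protein stain. The value is percent growth inhibition at each concentration.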

OVCAR-8 = assay: Cytotoxicity against human OVCAR8 cells at 10^-4 M after 48 hrs by SRB assay; conditions: OVCAR-8, 48 h, read-out: GI; outline: as §2
BT-549 = assay: Cytotoxicity against human BT549 cells at 10^-4 M after 48 hrs by SRB assay; conditions: BT-549, 48 h, read-out: GI
Outline: (§3)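 Run by NCI on its 60-line human tumor cell panel, after a three-cell-line prescreen. Cells were exposed to drug for 48 h over a 5-log range: 100, 10, 1, 0.1 and 0.01 micromolar. Growth was estimated by sulforhodamine B (SRB) protein staining. Percent growth inhibition (I%) was recorded at each concentration relative to untreated control cells.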

SW-620 = assay: Cytotoxicity against human SW620 cells at 10^-4 M after 48 hrs by SRB assay; conditions: SW-620, 48 h, read-out: GI; outline: as §2
K562 = assay: Cytotoxicity against human K562 cells at 10^-4 M after 48 hrs by SRB assay; conditions: K562, 48 h, read-out: GI; outline: as §1
[1] = Cytotoxicity against human UO31 cells at 10^-4 M after 48 hrs by SRB assay; conditions: UO-31, 48 h, read-out: GI; outline: as §2
NCI-H522 = assay: Cytotoxicity against human NCI-H522 cells at 10^-4 M after 48 hrs by SRB assay; conditions: NCI-H522, 48 h, read-out: GI; outline: as §1
[2] = Cytotoxicity against human UACC257 cells at 10^-4 M after 48 hrs by SRB assay; conditions: UACC-257, 48 h, read-out: GI; outline: as §2
NCI-H460 = assay: Cytotoxicity against human NCI-H460 cells at 10^-4 M after 48 hrs by SRB assay; conditions: NCI-H460, 48 h, read-out: GI; outline: as §1
NCI-H23 = assay: Cytotoxicity against human NCI-H23 cells at 10^-4 M after 48 hrs by SRB assay; conditions: NCI-H23, 48 h, read-out: GI; outline: as §1
SF-268 [3] = assay: Cytotoxicity against human SF268 cells assessed as cell growth at 10^-4 M after 48 hrs by alamar blue assay relative to untreated control; conditions: SF-268, 48 h, read-out: Activity
Outline: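 Three-cell-line prescreen at NCI. Each line was seeded and pre-incubated, then given a single concentration (10^-4 or 10^-5 M) and incubated for 48 h. The end-point was alamar blue. The value is percent growth of treated cells versus untreated control cells, with negative numbers indicating cell kill.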

HOP-92 = assay: Cytotoxicity against human HOP92 cells at 10^-4 M after 48 hrs by SRB assay; conditions: HOP-92, 48 h, read-out: GI; outline: as §3
CCRF-CEM = assay: Cytotoxicity against human CCRF-CEM cells at 10^-4 M after 48 hrs by SRB assay; conditions: read-out: GI; outline: as §3
UACC-62 = assay: Cytotoxicity against human UACC62 cells at 10^-4 M after 48 hrs by SRB assay; conditions: UACC-62, 48 h, read-out: GI; outline: as §2
CAKI-1 = assay: Cytotoxicity against human Caki1 cells at 10^-4 M after 48 hrs by SRB assay; conditions: CAKI-1, 48 h, read-out: GI; outline: as §3
SK-MEL-5 = assay: Cytotoxicity against human SK-MEL-5 cells at 10^-4 M after 48 hrs by SRB assay; conditions: SK-MEL-5, 48 h, read-out: GI; outline: as §2
HCC 2998 = assay: Cytotoxicity against human HCC2998 cells at 10^-4 M after 48 hrs by SRB assay; conditions: HCC 2998, 48 h, read-out: GI; outline: as §3
SF-268 [4] = assay: Cytotoxicity against human SF268 cells at 10^-4 M after 48 hrs by SRB assay; conditions: SF-268, 48 h, read-out: GI; outline: as §2
MDA-MB-435 = assay: Cytotoxicity against human MDA-MB-435 cells at 10^-4 M after 48 hrs by SRB assay; conditions: MDA-MB-435, 48 h, read-out: GI; outline: as §1
NCI-H226 = assay: Cytotoxicity against human NCI-H226 cells at 10^-4 M after 48 hrs by SRB assay; conditions: NCI-H226, 48 h, read-out: GI; outline: as §1
RXF 393 = assay: Cytotoxicity against human RXF393 cells at 10^-4 M after 48 hrs by SRB assay; conditions: RXF 393, 48 h, read-out: GI; outline: as §2
786-0 = assay: Cytotoxicity against human 786-0 cells at 10^-4 M after 48 hrs by SRB assay; conditions: 786-0, 48 h, read-out: GI; outline: as §3
HOP-62 = assay: Cytotoxicity against human HOP62 cells at 10^-4 M after 48 hrs by SRB assay; conditions: HOP-62, 48 h, read-out: GI; outline: as §3
DU-145 = assay: Cytotoxicity against human DU145 cells at 10^-4 M after 48 hrs by SRB assay; conditions: DU-145, 48 h, read-out: GI; outline: as §3
HT-29 = assay: Cytotoxicity against human HT-29 cells at 10^-4 M after 48 hrs by SRB assay; conditions: HT-29, 48 h, read-out: GI; outline: as §3
NCI-H322M = assay: Cytotoxicity against human NCI-H322M cells at 10^-4 M after 48 hrs by SRB assay; conditions: read-out: GI; outline: as §1
RPMI-8226 = assay: Cytotoxicity against human RPMI8226 cells at 10^-4 M after 48 hrs by SRB assay; conditions: RPMI-8226, 48 h, read-out: GI; outline: as §2
T47D = assay: Cytotoxicity against human T47D cells at 10^-4 M after 48 hrs by SRB assay; conditions: read-out: GI; outline: as §2
M14 = assay: Cytotoxicity against human M14 cells at 10^-4 M after 48 hrs by SRB assay; conditions: M14, 48 h, read-out: GI; outline: as §1
A549 = assay: Cytotoxicity against human A549 cells at 10^-4 M after 48 hrs by SRB assay; conditions: A549, 48 h, read-out: GI; outline: as §3
[5] = Cytotoxicity against human EKVX cells at 10^-4 M after 48 hrs by SRB assay; conditions: read-out: GI; outline: as §3
[6] = Cytotoxicity against human OVCAR5 cells at 10^-4 M after 48 hrs by SRB assay; conditions: OVCAR-5, 48 h, read-out: GI; outline: as §2
Malme-3M = assay: Cytotoxicity against human MALME-3M cells at 10^-4 M after 48 hrs by SRB assay; conditions: read-out: GI; outline: as §1

SMILES	inhibition of growth at 100 µM (MDA-MB-231)	inhibition of growth at 100 µM (TK-10)	inhibition of growth at 100 µM (OVCAR-8)	inhibition of growth at 100 µM (BT-549)	inhibition of growth at 100 µM (SW-620)	inhibition of growth at 100 µM (K562)	inhibition of growth at 100 µM [1]	inhibition of growth at 100 µM (NCI-H522)	inhibition of growth at 100 µM [2]	inhibition of growth at 100 µM (NCI-H460)	inhibition of growth at 100 µM (NCI-H23)	growth at 100 µM (SF-268 [3])	inhibition of growth at 100 µM (HOP-92)	inhibition of growth at 100 µM (UACC-62)	inhibition of growth at 100 µM (CAKI-1)	inhibition of growth at 100 µM (SK-MEL-5)	inhibition of growth at 100 µM (HCC 2998)	inhibition of growth at 100 µM (SF-268 [4])	inhibition of growth at 100 µM (MDA-MB-435)	inhibition of growth at 100 µM (RXF 393)	other results
CCN(Cc1nc2cc(C(F)(F)F)ccc2nc1-c1ccccc1)c1ccc(OC)c(OC)c1	174%	109%	174%	167%	164%	160%	145%	164%	192%	97%	158%	0%	184%	195%	117%	191%	174%	99%	183%	179%	inhibition of growth at 100 µM (CCRF-CEM): 146%; inhibition of growth at 100 µM (NCI-H226): 179%; inhibition of growth at 100 µM (786-0): 191%; inhibition of growth at 100 µM (HOP-62): 195%; inhibition of growth at 100 µM (DU-145): 173%; inhibition of growth at 100 µM (HT-29): 97%; inhibition of growth at 100 µM (NCI-H322M): 96%; inhibition of growth at 100 µM (RPMI-8226): 162%; inhibition of growth at 100 µM (T47D): 120%; inhibition of growth at 100 µM (M14): 194%; inhibition of growth at 100 µM (A549): 177%; inhibition of growth at 100 µM [5]: 112%; inhibition of growth at 100 µM [6]: 152%
C#CCN(Cc1nc2cc(C(F)(F)F)ccc2nc1-c1ccccc1)c1ccc(OC(F)(F)F)cc1	81%	64%	57%	86%	75%	78%	70%	125%	44%	78%	60%	21%	109%	64%	69%	86%	104%	63%	86%	67%	inhibition of growth at 100 µM (786-0): 46%; inhibition of growth at 100 µM (HOP-62): 48%; inhibition of growth at 100 µM (DU-145): 75%; inhibition of growth at 100 µM (HT-29): 77%; inhibition of growth at 100 µM (NCI-H322M): 79%; inhibition of growth at 100 µM (RPMI-8226): 88%; inhibition of growth at 100 µM (Malme-3M): < 40%; inhibition of growth at 100 µM (T47D): 70%; inhibition of growth at 100 µM (M14): 76%; inhibition of growth at 100 µM (A549): 60%; inhibition of growth at 100 µM [5]: 89%; inhibition of growth at 100 µM [6]: < 40%
